Holding throughout (type): protein-complex assay, Hepacivirus hominis
Experiment [1] addresses T1, Hepatitis C virus serine protease, NS3/NS4A (Hepatitis C virus, UniProt A3EZI9+D2K2A8). Briefly: Inhibition of HCV serine protease NS3/NS4A in the presence of EDTA. The procedure, abridged:
(§1)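 No Zn(II) added; EDTA included. Inhibitor at varying concentrations preincubated 30 min at room temperature (21–24 °C). Reaction started with the quenched-fluorescence substrate Ac-DED(Edans)EE-Abu[COO]-ASK(Dabcyl)-CONH₂.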

The target of experiment [2] is T1, Hepatitis C virus serine protease, NS3/NS4A. Put plainly: Inhibition of HCV serine protease NS3/NS4A in the presence of Zn. The gist of the method:
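Same setup run with ZnCl₂ added instead of EDTA. NS3 protease construct (first 183 residues; 12 nM active sites) plus the 17-residue NS4A surrogate peptide. Inhibitor at several concentrations preincubated 30 min at 21–24 °C. The Edans/Dabcyl quenched-fluorescence depsipeptide substrate was then added to start the reaction.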

Experiment [3] shares this target. Put plainly: Inhibition of HCV serine protease NS3/NS4A in the presence of EDTA. The procedure, abridged:
as §1

T1 sequence (D2K2A8 whole entry): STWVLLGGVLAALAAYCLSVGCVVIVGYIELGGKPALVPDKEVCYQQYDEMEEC
T1 sequence (A3EZI9 whole entry): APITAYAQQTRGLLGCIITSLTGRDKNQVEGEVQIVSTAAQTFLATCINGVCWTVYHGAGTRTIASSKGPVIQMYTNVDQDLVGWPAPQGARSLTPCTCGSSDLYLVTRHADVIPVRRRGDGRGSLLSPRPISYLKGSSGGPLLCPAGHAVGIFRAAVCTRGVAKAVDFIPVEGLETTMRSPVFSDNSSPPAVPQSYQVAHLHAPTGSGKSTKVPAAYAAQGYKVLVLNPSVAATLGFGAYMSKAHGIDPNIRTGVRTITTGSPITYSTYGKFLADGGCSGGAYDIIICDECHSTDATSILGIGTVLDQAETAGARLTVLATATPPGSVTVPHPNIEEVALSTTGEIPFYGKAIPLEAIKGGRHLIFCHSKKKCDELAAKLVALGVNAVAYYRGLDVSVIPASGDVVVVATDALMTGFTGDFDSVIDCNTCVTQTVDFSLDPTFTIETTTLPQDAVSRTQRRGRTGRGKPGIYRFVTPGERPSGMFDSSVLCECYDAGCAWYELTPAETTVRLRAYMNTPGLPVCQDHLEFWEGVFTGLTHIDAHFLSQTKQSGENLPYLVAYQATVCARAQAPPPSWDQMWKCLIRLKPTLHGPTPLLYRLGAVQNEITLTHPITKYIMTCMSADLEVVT

In the case of `Cn1c(Cc2nc3ccccc3[nH]2)nc2ccc(C(=O)NC(CP(=O)(O)O)C(=O)O)cc21` (centres undefined), the Ki in experiment [1] was greater than 300 µM; in experiment [2], 0.45 µM.

On to `Cn1c(C(F)(F)c2nc3ccc(C(N)=O)cc3[nH]2)nc2ccc(C(=O)NC(CP(=O)(O)O)C(=O)O)cc21` (centres undefined), for which the figures for the Ki in experiment [1] and in experiment [2] were 74 µM and 1.2 µM, respectively.

As for `COC(=O)C(CP(=O)(O)O)NC(=O)c1ccc2[nH]c(C(F)(F)c3nc4ccc(C(=O)NC(CP(=O)(O)O)C(=O)OC)cc4n3C)nc2c1` (centres undefined), the figures for the inhibitory constant (Ki) in experiment [1] and in experiment [2] were 32 µM and 0.277 µM, respectively.

Regarding `Cn1c(C(F)(F)c2nc3ccc(C(=O)NC(CP(=O)(O)O)C(=O)O)cc3[nH]2)nc2ccc(C(=O)NC(CP(=O)(O)O)C(=O)O)cc21` (centres undefined), the figures for the inhibition constant (Ki) in experiment [1] and in experiment [2] were 15 µM and 0.073 µM, respectively.

Consider `CC(c1nc2ccc(C(N)=O)cc2[nH]1)c1nc2cc(C(=O)C(CP(=O)(O)O)C(=O)O)ccc2n1C` (centres undefined), for which the Ki in experiment [3] and in experiment [2] was greater than 300 µM in each case.

Regarding `Cn1c(C(F)(F)c2nc3ccccc3[nH]2)nc2ccc(C(=O)NC(CP(=O)(O)O)C(=O)NC(CP(=O)(O)O)C(=O)O)cc21` (centres undefined), the inhibition constant Ki in experiment [1] is 19.6 µM; in experiment [2], 0.82 µM.

As to `Cn1c(C(F)(F)c2nc3cc(F)c(F)cc3[nH]2)nc2ccc(C(=O)NC(CP(=O)(O)O)C(=O)O)cc21` (centres undefined), the inhibition constant Ki in experiment [1] is 15 µM; in experiment [2] it was 4 µM.

Take `CC(=O)NCc1nc2ccc(C(=O)NC(CP(=O)(O)O)C(=O)O)cc2n1C` (centres undefined): the Ki stood at 150 µM in experiment [3] and 32 µM in experiment [2].

For `Cn1c(Cc2nc3ccc(Cl)cc3[nH]2)nc2ccc(C(=O)NC(CP(=O)(O)O)C(=O)O)cc21` (centres undefined), the values for the Ki in experiment [3] and in experiment [2] were 130 µM and 0.38 µM, respectively.

Take `Cn1c(Cc2nc3c(F)cc(F)cc3[nH]2)nc2ccc(C(=O)NC(CP(=O)(O)O)C(=O)O)cc21` (centres undefined): the Ki amounted to 58 µM in experiment [3] and 0.24 µM in experiment [2].

`Cn1c(Cc2nc3c(F)c(F)c(F)cc3[nH]2)nc2ccc(C(=O)NC(CP(=O)(O)O)C(=O)O)cc21` (centres undefined): the Ki in experiment [1] stood at 21 µM; in experiment [2] it was 0.2 µM.

Regarding `Cn1c(Cc2nc3cc(F)ccc3[nH]2)nc2ccc(C(=O)NC(CP(=O)(O)O)C(=O)O)cc21` (centres undefined), the Ki amounted to 95 µM in experiment [3] and 0.28 µM in experiment [2].

As to `Cn1c(C(F)(F)c2nc3c(F)cc(F)cc3[nH]2)nc2ccc(C(=O)NC(CP(=O)(O)O)C(=O)O)cc21` (centres undefined), the Ki in experiment [1] came to 25 µM; in experiment [2], 1.4 µM.

With `Cn1c(Cc2nc3c(F)c(F)c(F)c(F)c3[nH]2)nc2ccc(C(=O)NC(CP(=O)(O)O)C(=O)O)cc21` (centres undefined), the inhibition constant Ki in experiment [1] is 17 µM; in experiment [2], 0.28 µM.

Regarding `Cn1c(Cc2nc3cc(F)c(F)cc3[nH]2)nc2ccc(C(=O)NC(CP(=O)(O)O)C(=O)O)cc21` (centres undefined), the values for the Ki in experiment [3] and in experiment [2] were 25 µM and 0.21 µM, respectively.

In the case of `Cn1c(Cc2nc3ccc(O)cc3[nH]2)nc2ccc(C(=O)NC(CP(=O)(O)O)C(=O)O)cc21` (centres undefined), the Ki in experiment [1] came out at 250 µM; in experiment [2], 0.19 µM.

Consider `CC(c1nc2ccccc2[nH]1)c1nc2ccc(C(=O)NC(CP(=O)(O)O)C(=O)O)cc2n1C` (centres undefined), for which the Ki turned out to be 215 µM in experiment [3] and 0.23 µM in experiment [2].

For `Cn1c(C(F)c2nc3c(F)cc(F)cc3[nH]2)nc2ccc(C(=O)NC(CP(=O)(O)O)C(=O)O)cc21` (centres undefined), the Ki in experiment [1] stood at 91 µM; in experiment [2] it was 0.66 µM.

As to `Cn1c(C(F)(F)c2nc3c(F)c(F)cc(F)c3[nH]2)nc2ccc(C(=O)NC(CP(=O)(O)O)C(=O)O)cc21` (centres undefined), the Ki in experiment [1] amounted to 12 µM; in experiment [2] it was 2.9 µM.

Consider `Cn1c(Cc2nc3cc(C(F)(F)F)ccc3[nH]2)nc2ccc(C(=O)NC(CP(=O)(O)O)C(=O)O)cc21` (centres undefined), for which the inhibitory constant (Ki) amounted to 70 µM in experiment [3] and 0.41 µM in experiment [2].

For `Cn1c(C(F)(F)c2nc3cc(F)ccc3[nH]2)nc2ccc(C(=O)NC(CP(=O)(O)O)C(=O)O)cc21` (centres undefined), the inhibition constant (Ki) in experiment [1] is 55 µM; in experiment [2] it was 1.3 µM.

For the compound `Cn1c(C(F)c2nc3ccccc3[nH]2)nc2ccc(C(=O)NC(CP(=O)(O)O)C(=O)O)cc21` (centres undefined), the figures for the Ki in experiment [1] and in experiment [2] were 37 µM and 0.47 µM, respectively.

Regarding `CC(C)(C)Cn1c(Cc2nc3ccccc3[nH]2)nc2ccc(C(=O)NC(CP(=O)(O)O)C(=O)O)cc21` (centres undefined), the results for the inhibition constant (Ki) in experiment [1] and in experiment [2] were greater than 300 µM and 0.61 µM, respectively.

`Cn1c(Cc2nc3ccc(C(=O)NC(CP(=O)(O)O)C(=O)O)cc3n2C)nc2ccccc21` (centres undefined): the Ki in experiment [3] came to 140 µM; in experiment [2], 3.8 µM.

With `O=C(NC(CP(=O)(O)O)C(=O)O)c1ccc2nc(Cc3nc4ccccc4[nH]3)n(CC3CC3)c2c1` (centres undefined), the inhibitory constant (Ki) turned out to be 140 µM in experiment [1] and 0.14 µM in experiment [2].

Regarding `Cc1cccc2[nH]c(C(F)(F)c3nc4ccc(C(=O)NC(CP(=O)(O)O)C(=O)O)cc4n3C)nc12` (centres undefined), the Ki in experiment [1] was found to be 66 µM; in experiment [2], 21 µM.

`Cc1ccc2nc(Cc3nc4ccc(C(=O)NC(CP(=O)(O)O)C(=O)O)cc4n3C)[nH]c2c1` (centres undefined): the inhibition constant (Ki) in experiment [1] was found to be 98 µM; in experiment [2], 0.24 µM.

Take `Cc1cccc2[nH]c(Cc3nc4ccc(C(=O)NC(CP(=O)(O)O)C(=O)O)cc4n3C)nc12` (centres undefined): the inhibition constant Ki was greater than 300 µM in experiment [1] and 10 µM in experiment [2].

Take `CC(c1ncc[nH]1)c1nc2ccc(C(=O)NC(CP(=O)(O)O)C(=O)O)cc2n1C` (centres undefined): the Ki was 110 µM in experiment [3] and 83 µM in experiment [2].

As for `CC(C)n1c(Cc2nc3ccccc3[nH]2)nc2ccc(C(=O)NC(CP(=O)(O)O)C(=O)O)cc21` (centres undefined), the Ki in experiment [1] is greater than 300 µM; in experiment [2], 12 µM.

For the compound `Cn1c(Cc2nc3ccc(C(N)=O)cc3[nH]2)nc2ccc(C(=O)NCC(=O)O)cc21`, the inhibition constant Ki was greater than 300 µM in experiment [3] and 68 µM in experiment [2].

On to `Cn1c(C(F)c2nc3c(F)c(F)cc(F)c3[nH]2)nc2ccc(C(=O)NC(CP(=O)(O)O)C(=O)O)cc21` (centres undefined), for which the results for the Ki in experiment [1] and in experiment [2] were 72 µM and 0.55 µM, respectively.

For `Cn1c(Cc2nc3cc(C(N)=O)ccc3[nH]2)nc2ccc(C(=O)NC(CP(=O)(O)O)C(=O)O)cc21` (centres undefined), the results for the Ki in experiment [1] and in experiment [2] were 170 µM and 0.2 µM, respectively.

Regarding `Cn1c(C(F)(F)c2nc3ccccc3[nH]2)nc2ccc(C(=O)NC(CP(=O)(O)O)C(=O)O)cc21` (centres undefined), the Ki in experiment [1] stood at 1.1 µM.

`Cn1c(Cc2nc3c(F)cc(F)c(F)c3[nH]2)nc2ccc(C(=O)NC(CP(=O)(O)O)C(=O)O)cc21` (centres undefined): the values for the Ki in experiment [1] and in experiment [2] were 22 µM and 0.35 µM, respectively.

Regarding `Cn1c(Cc2nc3ccc(C(=O)NC(CP(=O)(O)O)C(=O)O)cc3[nH]2)nc2ccc(C(=O)NC(CP(=O)(O)O)C(=O)O)cc21` (centres undefined), the inhibitory constant (Ki) in experiment [1] is 21 µM; in experiment [2], 0.1 µM.

Take `COc1ccc2nc(Cc3nc4ccc(C(=O)NC(CP(=O)(O)O)C(=O)O)cc4n3C)[nH]c2c1` (centres undefined): the Ki in experiment [1] was determined as 187 µM; in experiment [2] it was 0.2 µM.

With `COc1cccc2[nH]c(Cc3nc4ccc(C(=O)NC(CP(=O)(O)O)C(=O)O)cc4n3C)nc12` (centres undefined), the Ki in experiment [1] amounted to 24 µM; in experiment [2], 0.49 µM.

In the case of `CC(C)CCn1c(Cc2nc3ccccc3[nH]2)nc2ccc(C(=O)NC(CP(=O)(O)O)C(=O)O)cc21` (centres undefined), the inhibition constant (Ki) is greater than 300 µM in experiment [1] and 0.87 µM in experiment [2].

For the compound `Cn1c(C(F)(F)c2nc3ccc(C(=O)NC(CP(=O)(O)O)C(=O)O)cc3[nH]2)nc2ccc(C(=O)NC(CP(=O)(O)O)C(=O)NC(CP(=O)(O)O)C(=O)O)cc21` (centres undefined), the inhibition constant Ki came to 1 µM in experiment [1] and 0.027 µM in experiment [2].

Consider `CC(c1nc2ccccc2[nH]1)c1nc2cccc(C(=O)NC(CP(=O)(O)O)C(=O)O)c2n1C` (centres undefined), for which the inhibition constant (Ki) in experiment [3] came to 181 µM; in experiment [2], 1.2 µM.

For the compound `COP(=O)(O)CC(NC(=O)c1ccc2nc(Cc3nc4ccc(C(N)=O)cc4[nH]3)n(C)c2c1)C(=O)O` (centres undefined), the Ki was determined as 38.1 µM in experiment [3] and 1.36 µM in experiment [2].

As to `CC(C)Cn1c(Cc2nc3ccccc3[nH]2)nc2ccc(C(=O)NC(CP(=O)(O)O)C(=O)O)cc21` (centres undefined), the inhibition constant (Ki) in experiment [1] was greater than 300 µM; in experiment [2] it was 0.37 µM.

As to `Cn1c(Cc2nc3c(F)c(F)ccc3[nH]2)nc2ccc(C(=O)NC(CP(=O)(O)O)C(=O)O)cc21` (centres undefined), the inhibitory constant (Ki) stood at 140 µM in experiment [1] and 0.27 µM in experiment [2].

With `Cn1c(C(F)(F)c2nc3ccc(Cl)cc3[nH]2)nc2ccc(C(=O)NC(CP(=O)(O)O)C(=O)O)cc21` (centres undefined), the inhibition constant Ki in experiment [1] amounted to 38 µM; in experiment [2] it was 2.4 µM.

Values taken from ChEMBL document CHEMBL1134940, “Highly potent non-peptidic inhibitors of the HCV NS3/NS4A serine protease” (Bioorg Med Chem Lett, 2002).
